sPLA2-III inh – Inhibits HGIII-sPLA2 liposome hydrolysis, primary screen; QFRET BODIPY PC-A2 liposome hydrolysis, fluorescence; 370,000 compounds, 0.56% hits; Q9NZ20; inhibition, % at 12.2 µM;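 active means inhibition above mean plus 3 SD of compounds lying within the high and low control bounds, cut at about 19% in these data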
Target sequence (Q9NZ20 whole entry, looked up): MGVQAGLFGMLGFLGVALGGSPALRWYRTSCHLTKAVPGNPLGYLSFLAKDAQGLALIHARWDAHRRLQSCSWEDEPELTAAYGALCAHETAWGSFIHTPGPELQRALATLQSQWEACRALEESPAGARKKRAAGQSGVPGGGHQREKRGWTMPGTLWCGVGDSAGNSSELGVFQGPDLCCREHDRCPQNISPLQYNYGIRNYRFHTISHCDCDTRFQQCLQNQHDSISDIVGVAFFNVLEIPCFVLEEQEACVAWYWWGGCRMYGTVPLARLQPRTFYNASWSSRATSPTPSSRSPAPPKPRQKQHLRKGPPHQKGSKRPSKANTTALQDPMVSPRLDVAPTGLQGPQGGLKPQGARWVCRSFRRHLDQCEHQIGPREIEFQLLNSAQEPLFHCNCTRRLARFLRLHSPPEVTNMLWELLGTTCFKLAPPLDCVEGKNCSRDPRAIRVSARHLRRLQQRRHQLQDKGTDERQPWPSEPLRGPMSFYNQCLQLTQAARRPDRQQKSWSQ
PLC-beta3 inh – PLC-beta3 (human) inhibition, primary screen. 370,000 compounds, 0.18% hits. Purified PLC-beta3, fluorogenic substrate, fluorescence. Q01970. AID 720704. inhibition, % at 12.2 µM
PLCg1 inh – blocks human PLC-gamma1 enzyme activity. P19174. inhibition, % at 12.2 µM. AID 720700. purified PLC-gamma1, fluorogenic substrate, fluorescence. 370,000 compounds, 0.84% hits; in the data active means inhibition above about 9.5%
TbMetRS inhib – blocks T. brucei methionyl-tRNA synthetase activity. purified T. brucei MetRS, ATP depletion, Kinase-Glo luminescence. inhibition, % at 11.9 µM. 360,000 compounds, 0.4% hits. AID 624268;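 active means inhibition above a per-plate cutoff of the control wells' mean inhibition plus 3 SD, cut at about 5.5% in these data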
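Material – parasite MetRS enzyme · Medium – HEPES-MgCl2-KCl buffer plus DTT, spermine, BSA, pyrophosphatase · Reagent – ATP, methionine and E. coli bulk tRNA substrates · Times – 15 min enzyme-compound preincubation, 2 h reaction, 10 min detection, 25 °C · Measured by – luminescence of leftover ATP · Evaluation – percent inhibition relative to median high and low control wells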
Tb MetRS conf – confirmation of Trypanosoma brucei MetRS inhibitors | AID 624412 | shares compounds with TbMetRS inhib | 1,400 compounds, 93% hits | T. brucei MetRS enzyme, luminescence (ATP depletion) | inhibition, % at 11.9 µM; in the data active means inhibition above about 7%
Jurkat tox – Jurkat T cell cytotoxicity for MetRS hits. 1,400 compounds, 12% hits. inhibition, % at 8.3 µM. Jurkat cells viability, ATP luminescence. AID 624413. shares compounds with TbMetRS inhib; in the data active means inhibition above about 15%
Tb MetRS inh FP – T. brucei MetRS inhibition, orthogonal assay; shares compounds with TbMetRS inhib; AID 651607; 1,400 compounds, 44% hits; inhibition, % at 11.9 µM; purified T. brucei MetRS, fluorescence polarization; in the data active means inhibition above about 17%
PLCg1 ctr – inhibits human PLC-gamma1 in PLC-beta3 counter-screen; 3,300 compounds, 3.1% hits; inhibition, % at 12.3 µM; purified PLC-gamma1, fluorogenic substrate, fluorescence; shares compounds with PLCg1 inh; in the data active means inhibition above about 9.5%
PLCbeta3 conf – confirmation of human PLC-beta3 inhibitors. inhibition, % at 12.3 µM. 3,300 compounds, 1% hits. shares compounds with PLCg1 inh. purified PLC-beta3, fluorogenic substrate fluorescence
Of the large screens only hits and unclear results are named; the others gave an inactive call (follow-up assays come after a bar, where shown). This is a sample that favours compounds with a hit; in the whole collection about 1.9% have one here. Unless noted, no stated cut-off is given here; in the data, active means inhibition above about 11%; inactive means the rest.

COC(=O)[C@H]1C[C@@]2(C)c3ccccc3N[C@H]2N1	none (no result: TbMetRS inhib)
COC(=O)C1=C(c2ccc(OC(F)(F)F)cc2)C[C@@H]2CC[C@H]1N2C(=O)N1CCCC1	PLCg1 inh 12 | PLCg1 ctr inactive | PLCbeta3 conf inactive
CCN1CCC2(CC1)NC(CO)(CO)CO2	PLCg1 inh 11 | PLCg1 ctr inactive | PLCbeta3 conf inactive
CC(C)(C)n1nnnc1C1CN=C(c2ccccc2)c2ccccc2N1 (stereo unspecified)	none (no result: TbMetRS inhib)
C[C@@H]1CNCCN1c1ccc(N2CC[C@@H](O)C2)c(C#N)c1	none (no result: TbMetRS inhib)
CCC(=NCC1CCCO1)c1c(O)n(Cc2ccccc2)c(=O)[nH]c1=O (stereo unspecified)	PLC-beta3 inh 20 | PLCg1 ctr inactive | PLCbeta3 conf 15
CN(C)CP(=O)(O)CN(C)C=O	PLC-beta3 inh 12 | PLCg1 ctr inactive | PLCbeta3 conf inactive
Cc1cc(N2CCNC[C@H]2C)ccc1N1CC[C@@H](O)C1	none (no result: TbMetRS inhib)
Cn1c(O)c(C=NCc2ccco2)c(=O)n(C)c1=O	none
CCC(=NCC1CCCO1)c1c(O)n(-c2ccccc2)c(=O)[nH]c1=O (stereo unspecified)	none
COc1cc(CCN)c(OC)cc1C	none (no result: TbMetRS inhib)
COC(=O)C1=C(c2cccc(C#N)c2)C[C@@H]2CC[C@H]1N2C(=O)NCc1cc(C)oc1C(F)(F)F	none
CCCCn1c(NS(=O)(=O)c2ccccc2)c(C(=O)OCC)c2nc3ccccc3nc21	TbMetRS inhib 13 | Tb MetRS conf inactive | Jurkat tox inactive | Tb MetRS inh FP inactive
CC(c1ccccc1)n1cc(C(=O)NC2CCCC2)nn1 (stereo unspecified)	none (no result: TbMetRS inhib)
COc1ccc2nc(-c3ccc(CN4CCC(n5c(=O)[nH]c6cc(Cl)ccc65)CC4)cc3)c(-c3ccccc3)nc2c1	none (no result: TbMetRS inhib)
Cc1cc(C)n2nc(SC(C)C(=O)N3CCC4(CC3)OCCO4)nc2n1 (stereo unspecified)	PLCg1 inh 12 | PLCg1 ctr inactive | PLCbeta3 conf inactive
CCOC(=O)CC[C@@H]1CC[C@]2(CCCN(Cc3ccccn3)C2)O1	none (no result: TbMetRS inhib)
Cn1ncnc2c(=O)n(C)c(=O)nc1-2	TbMetRS inhib 40 (no result: sPLA2-III inh, PLC-beta3 inh, PLCg1 inh) | Tb MetRS conf 21 | Jurkat tox 87 | Tb MetRS inh FP inactive
CCOC(=O)CC[C@@H]1CC[C@]2(CCCN(Cc3ccncc3)C2)O1	none (no result: TbMetRS inhib)
O=C1C2CC=CCC2C(=O)N1SC(Cl)(Cl)Cl (stereo unspecified)	none (no result: TbMetRS inhib)
COCCCn1c(N)c(C(=O)Nc2ccccc2)c2nc3ccccc3nc21	none
CC(C)(C)NC(=S)N1Cc2ccccc2-n2nncc2C1	PLCg1 inh 13
CCC(C)NC(=O)c1c(N)n(CCCOC)c2nc3ccccc3nc12 (stereo unspecified)	TbMetRS inhib 5.7 | Tb MetRS conf inactive | Jurkat tox inactive | Tb MetRS inh FP inactive
O=C(COc1ccccc1)N1CCN(Cc2c[nH]c3ccccc23)CC1	PLCg1 inh 11 | PLCg1 ctr inactive | PLCbeta3 conf inactive
CC1(C)CC(=O)CC(C)(C)N1O	PLCg1 inh 11 | PLCg1 ctr inactive | PLCbeta3 conf inactive
C=CCn1c(O)c(C(C)=NCCCN2CCOCC2)c(=O)[nH]c1=O	none
Cc1cccc(OCC(=O)N2CCN(Cc3ccncc3)CC2)c1	PLCg1 inh 13 | PLCg1 ctr inactive | PLCbeta3 conf inactive
CN1CCN(CCC(C#N)(c2ccccc2)c2ccccc2)CC1	PLC-beta3 inh 12, PLCg1 inh 11 | PLCg1 ctr inactive | PLCbeta3 conf inactive
CC(=NCc1ccco1)c1c(O)n(C)c(=O)n(C)c1=O	PLCg1 inh 10 | PLCg1 ctr inactive | PLCbeta3 conf inactive
O=[N+]([O-])c1ccc(C(c2ccc([N+](=O)[O-])cc2)c2ccc([N+](=O)[O-])cc2)cc1	none
COC(=O)C1C(c2ccccc2)CC2CCC1N2C (stereo unspecified)	none (no result: TbMetRS inhib)
S=P(c1ccccc1)(c1ccccc1)c1c[n+](Cc2ccccc2)c2ccccn12	none (no result: TbMetRS inhib)
CCOC(=O)[C@]12Cc3ccc4ccccc4c3[C@H]1N(Cc1ccccc1)C(=O)c1ccccc12	PLCg1 inh 11 | PLCg1 ctr inactive | PLCbeta3 conf inactive
CC1(C)CN(S(=O)(=O)OCC(Cl)(Cl)Cl)C(=O)N1	PLCg1 inh 9.8
COc1ccccc1-n1c(CNCC2CCCO2)nc2ccccc2c1=O (stereo unspecified)	PLC-beta3 inh 11, PLCg1 inh 13 | PLCg1 ctr 9.6 | PLCbeta3 conf inactive
CC1(C)CC(n2[nH]c(=O)c3c2NC(=O)CSC3c2ccccc2)CCO1 (stereo unspecified)	PLCg1 inh 17 | PLCg1 ctr inactive | PLCbeta3 conf inactive
Cc1cc(N2CCNC[C@H]2C)ccc1N1CCN[C@@H](C)C1	none (no result: TbMetRS inhib)
NNC(=O)CN1C(=O)CN=C(c2ccccc2)c2cc(Br)ccc21	TbMetRS inhib 22 | Tb MetRS conf inactive | Jurkat tox inactive | Tb MetRS inh FP inactive
C[C@H]1CNCCN1c1ccc(N2CC[C@H](O)C2)c(C#N)c1	none (no result: TbMetRS inhib)
Clc1cccc(N2Cc3cc(-c4ccccc4)ccc3-n3nncc3C2)c1	PLCg1 inh 12
Cc1cccc(OCC(=O)N2CCN(Cc3ccc4c(c3)OCO4)CC2)c1	none
CC(=NCCCN1CCOCC1)c1c(O)[nH]c(=O)[nH]c1=O	PLCg1 inh 15 | PLCg1 ctr inactive | PLCbeta3 conf inactive
CCC(C)NC(=O)c1c(N)n(Cc2ccc3c(c2)OCO3)c2nc3ccccc3nc12 (stereo unspecified)	TbMetRS inhib 6.3 | Tb MetRS conf inactive | Jurkat tox inactive | Tb MetRS inh FP inactive
CCOC(=O)C1=C(C(=O)OCC)C2(c3ccccc3)c3ccccc3C1(C)N2C (stereo unspecified)	none (no result: TbMetRS inhib)
Cc1ccc(C2SCC(=O)Nc3c2c(=O)[nH]n3C2CCOC(C)(C)C2)cc1 (stereo unspecified)	none
CSc1ccc(C(=O)C(C)(C)N2CCOCC2)cc1	PLCg1 inh 11 | PLCg1 ctr inactive | PLCbeta3 conf inactive
CCCCn1c(O)c(C(CC)=NCCc2ccccc2)c(=O)[nH]c1=O	PLCg1 inh 9.9 | PLCg1 ctr inactive | PLCbeta3 conf inactive
Clc1cccc(N2Cc3cc(N4CCOCC4)ccc3-n3nncc3C2)c1	none
COc1ccc(Cc2cn(C)c(N)n2)cc1	none (no result: TbMetRS inhib)
Brc1ccccc1	PLC-beta3 inh 11
COC(=O)C1=C(c2ccc(-c3ccccc3)c(F)c2)C[C@@H]2CC[C@H]1N2C(=O)NCc1cc(C)oc1C(F)(F)F	PLCg1 inh 10.0

High-throughput results: PubChem, The Scripps Research Institute Molecular Screening Center
